Compound activity (PubChem)
YB-1 expression: inhibitors of YB-1 gene expression, primary screen, cell-based, fluorescence; U2OS, qRT-PCR YB-1 vs CDIP delta delta Cp, 16 h; hits give high values; zero = DMSO, each unit about twofold; delta delta Cp (YB-1 minus CDIP) (no concentration beside the values); actives 0.37% (n = 30,000); AID 434959, 2010;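 active = delta delta Cp rounded down to an integer at or above 3, about 3 SD of DMSO wells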;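 also: higher means less YB-1 transcript or more CDIP transcript relative to DMSO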
INS-1E ATP HTS: protection of INS-1E cells from cytokine death, primary screen, ATP luminescence, single point | protection from cytokine-induced ATP loss, % at 10 µM | AID 488910, 2010 | INS-1E cytokine-induced death, 48 h; normalised: neutral wells 0, positive control 100 | actives 0.1% (n = 20,000);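 active = mean replicate protection from cytokine-induced ATP loss at least 50% and at least 75% of replicates each reaching 50%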
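assay system = INS-1E rat insulinoma cells | amount = 8000 cells per well | medium = phenol-red-free RPMI with 5% fetal bovine serum | doses = one compound concentration, pin transfer | timing = 48 h cytokine plus compound treatment, 10 min reagent incubation | also added = IL-1β, TNF-α and IFN-γ cytokine mix | signal = CellTiter-Glo luminescence measuring cellular ATP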
T cruzi intra: inhibitors of intracellular Trypanosoma cruzi, primary screen, cell-based, plate reader, single point, set 2; intracellular Trypanosoma cruzi in host cells; actives 4.9% (n = 22,000); AID 651903, 2012; activity score (inhibition), % at 5.01 µM; in the data active = activity score above about 55%;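 also: parasites and compound incubated about four days before reading; 0% = median of neutral control wells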
Numbers without * were called inactive; ? = inconclusive; . = no result given. Many of the other results were omitted from the sample, so hits are more common in it than they were.

SMILES	YB-1 expression	INS-1E ATP HTS	T cruzi intra
C[C@H]1CN([C@@H](C)CO)C(=O)c2cccc(NC(=O)c3ccncc3)c2O[C@@H]1CN(C)Cc1ccc(Cl)c(Cl)c1	-0.803	-10.0	76.9*
C[C@H](CO)N1C[C@H](C)[C@H](CN(C)C(=O)Nc2ccc(C(F)(F)F)cc2)Oc2c(NC(=O)c3ccc(-c4nccs4)cc3)cccc2C1=O	2.19	-55.3	?
Cc1ccc(S(=O)(=O)Nc2ccc3c(c2)C(=O)N([C@H](C)CO)C[C@H](C)[C@@H](CN(C)Cc2ccc(-c4ccccc4)cc2)O3)cc1	-0.0666	-3.3	-23.2
C[C@@H]1CN([C@@H](C)CO)C(=O)c2cc(NC(=O)C3CCCCC3)ccc2O[C@H]1CN(C)C(=O)Nc1cccc2ccccc12	5.59*	2.4	-0.6
COc1cc(CCC(=O)N2CCC=CC2=O)cc(OC)c1OC	0.172	.	.
C[C@@H]1CN([C@H](C)CO)C(=O)Cc2cc(NS(=O)(=O)c3ccc(Cl)cc3)ccc2O[C@H]1CN(C)S(=O)(=O)c1ccc(F)cc1	0.0711	10.1	-6.0
O=C(CCCCCCC(=O)N/N=C/c1ccc(OCCO)cc1)NO	-0.79	115.8*	6.3
CCCS(=O)(=O)/C(C#N)=C/c1sccc1Oc1ccccc1	-0.375	.	.
CC(C)(C)c1cc(-c2nnc(-c3cccs3)o2)n(Cc2ccc(F)cc2)n1	-0.526	.	.
C[C@@H]1CN([C@H](C)CO)C(=O)c2cccc(NC(=O)CCCCCC(=O)Nc3ccccc3N)c2O[C@@H]1CN(C)Cc1ccc(Cl)c(Cl)c1	0.0666	3.4	60.8*
N#C/C(=C\Nc1cc(C(F)(F)F)cc(C(F)(F)F)c1)S(=O)(=O)Cc1ccc(Cl)cc1	-0.25	.	.
C[C@@H]1CCCCO[C@@H](CN(C)Cc2ccc(Cl)c(Cl)c2)[C@@H](C)CN([C@H](C)CO)C(=O)c2cc(NS(=O)(=O)c3ccccc3)ccc2O1	-0.000557	-69.0	65.6*
C[C@@H]1CN([C@H](C)CO)C(=O)Cc2cc(NS(=O)(=O)c3cccs3)ccc2O[C@@H]1CN(C)Cc1ccc(C(=O)Nc2ccccc2N)cc1	0.0597	-7.0	42.2
CC1CCC(C(C)C)C(NC(=O)c2cccc3ccccc23)C1 (stereo unspecified)	-0.0569	.	.
O=S(=O)(N[C@@H]1CCCN(Cc2cccc(OCCO)c2)C1)c1ccccc1	0.213	.	.
N=c1sc2ccccc2n1C(=O)OCc1ccccc1	-0.551	.	.
O=C(c1cccs1)N1CCCn2c(SCc3ccccc3)nnc21	-0.19	.	.
O=C(N/N=C/c1ccc(O)cc1O)c1ccccc1O	0.557	-127.8	67.0*
C[C@@H]1CN([C@H](C)CO)C(=O)c2cccc(NC(=O)NC3CCCCC3)c2O[C@@H]1CN(C)Cc1ccc(C(F)(F)F)cc1	-0.0921	-27.2	23.2
C[C@@H]1CN([C@H](C)CO)C(=O)c2cccc(NC(=O)Nc3ccc(C(F)(F)F)cc3)c2O[C@H]1CN(C)Cc1ccc(Cl)c(Cl)c1	0.178	-35.7	86.8*
O=c1c(Cc2ccccc2OCc2ccccc2)coc2ccccc12	-0.269	.	.
C[C@@H]1CN([C@@H](C)CO)C(=O)c2cccc(NC(=O)c3ccc(-c4nccs4)cc3)c2O[C@@H]1CN(C)C(=O)Nc1ccc(C(F)(F)F)cc1	-0.134	-86.8	66.3*
C[C@@H]1CN([C@H](C)CO)C(=O)c2cccc(NC(=O)c3ccc(-c4nccs4)cc3)c2O[C@H]1CN(C)Cc1ccc(C(=O)O)cc1	-0.409	11.7	-10.2
C[C@H](CO)N1C[C@H](C)[C@@H](CN(C)Cc2ccc(Oc3ccccc3)cc2)Oc2c(NC(=O)C3CCCCC3)cccc2C1=O	-0.5	-61.7	75.0*
COc1cc(OC)c2nc(C)c3c(c2c1)SCC3	-0.398	.	.
SMILES	YB-1 expression	INS-1E ATP HTS	T cruzi intra
C[C@@H]1CN([C@@H](C)CO)C(=O)c2cccc(NC(=O)Nc3ccc(C(F)(F)F)cc3)c2O[C@@H]1CN(C)C(=O)Nc1cccc2ccccc12	0.456	-58.7	-27.0
Cc1ccc(Oc2ccccc2)c(NC(=O)c2ccccc2)c1	-0.4	.	.
C[C@H]1CN([C@@H](C)CO)C(=O)c2cccc(NC(=O)NC3CCCCC3)c2O[C@H]1CN(C)Cc1ccc(-c2ccccc2)cc1	-0.195	-19.4	-29.2
COc1ccc(NC(=O)Nc2cccc3c2O[C@@H](CN(C)S(=O)(=O)c2ccc(OC)cc2)[C@H](C)CN([C@H](C)CO)C3=O)cc1	0.0792	-6.5	17.2
Cc1cccc(CN(C)C[C@@H]2Oc3ncc(C#Cc4ccccc4)cc3C(=O)N([C@H](C)CO)C[C@@H]2C)c1	-0.463	.	73.6*
Cn1c(=N)n(CCCOc2ccc(F)cc2)c2ccccc21	-0.117	.	.
C[C@H](CO)N1C[C@H](C)[C@H](CN(C)C(=O)Nc2ccc3c(c2)OCO3)Oc2ncc(C#Cc3ccccc3)cc2C1=O	-0.158	.	69.2*
C[C@H](CO)N1C[C@H](C)[C@@H](CN(C)CC2CCCCC2)Oc2c(NC(=O)c3ccc(-c4nccs4)cc3)cccc2C1=O	-0.233	-37.2	44.8
CN1/C(=C2/SC(=S)N(c3ccccc3)C2=O)Sc2ccccc21	-0.05	.	.
O=C1c2cccc3cccc(c23)C(=O)N1NCCO	-0.132	.	.
CCc1c(O)cc(O)c2c1O[C@H](C)CC2=O	-0.0555	.	.
Cc1ccc(Cn2nc(C(=O)Sc3cccc(Cl)c3Cl)cc2C)cc1	0.0144	.	.
COC(=O)C(=O)CC(=O)c1c(F)c(F)c(OC)c(F)c1F	0.102	.	.
COc1cc(C(=O)OCC2(O)COC(OCC3OC(Oc4c(OC)cc(CO)cc4OC)C(O)C(O)C3O)C2O)cc(OC)c1O (stereo unspecified)	7.15*	.	.
C[C@@H]1CN([C@@H](C)CO)C(=O)Cc2cc(NC(=O)Nc3ccc(C(F)(F)F)cc3)ccc2O[C@@H]1CN(C)Cc1ccc(-c2ccccc2)cc1	0.132	-2.2	67.3*
COc1ccc(C#Cc2cnc3c(c2)C(=O)N([C@H](C)CO)C[C@H](C)[C@H](CN(C)Cc2ccccc2)O3)cc1OC	-0.531	.	15.4
C[C@@H]1CCCCO[C@H](CN(C)Cc2ccc(Cl)c(Cl)c2)[C@@H](C)CN([C@H](C)CO)C(=O)c2cc(NS(=O)(=O)c3ccc(F)cc3)ccc2O1	-0.00423	-28.7	65.5*
C[C@H](CO)N1C[C@H](C)[C@H](CN(C)C(=O)Nc2cccc3ccccc23)Oc2c(NC(=O)Nc3ccc(C(F)(F)F)cc3)cccc2C1=O	0.189	-13.6	65.9*
C[C@@H]1CN([C@@H](C)CO)C(=O)c2cccc(NS(=O)(=O)c3ccc(Cl)cc3)c2O[C@@H]1CN(C)C(=O)Nc1ccc(C(F)(F)F)cc1	-0.101	-90.9	82.6*
C[C@@H]1CN([C@H](C)CO)C(=O)Cc2cc(NC(=O)Nc3ccc(C(F)(F)F)cc3)ccc2O[C@H]1CN(C)Cc1ccc(C(F)(F)F)cc1	-0.238	-0.7	80.8*
Cc1ccc(NC(=S)NC(=O)C23CC4CCC(CC(C4)C2)C3)cc1	-0.169	.	.
COc1ccc(S(=O)(=O)N(C)C[C@@H]2Oc3ncc(C#Cc4cccc(F)c4)cc3C(=O)N([C@H](C)CO)C[C@@H]2C)cc1	-0.0792	.	52.1
O=C(CCCCCCC(=O)N/N=C/c1ccc(CO)o1)NO	-0.635	51.6*	-3.1
N#C/C(=C\Nc1ccc(F)c(Cl)c1)S(=O)(=O)Cc1ccco1	0.266	.	.
CN(C(=O)C(Cl)Cl)c1ccc(OC(=O)c2ccco2)cc1	3.72*	.	.
COc1ccc(S(=O)(=O)N(C)C[C@H]2Oc3ccc(NC(=O)Nc4ccc(C(F)(F)F)cc4)cc3CC(=O)N([C@H](C)CO)C[C@H]2C)cc1	-0.363	2.8	64.7*
